# Screening results deposited in PubChem by SRMLSC.
# PTEN del growth – growth suppression of PTEN-null HCT116, primary screen, cell-based, CellTiter-Glo; HCT116 PTEN-null viability, 60 h; hits give low values; viability, % at 10 µM; hit rate 1.2% among 140,000; AID 827, 2007;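 active means viability at or below a set limit, 4 SD under the median of all tested compounds, cut at about 3.7% in these data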;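 further: PTEN knockout HCT116 line with beta catenin targeted HCT116 as companion control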
# HUVEC inhibit – inhibitors of HUVEC proliferation, primary screen, cell-based, 384-well | viability, % at 10 µM (by protocol) | AID 648, 2007 | CellTiter-Glo luminescence, 72 h; hits give low values | hit rate 1.1% among 86,000;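 active means viability at or below 30%; inactive means viability above 30%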;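 further: 100% = median luminescence of DMSO-only cell control wells on each plate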
# bCat KO growth – primary screen for growth suppressors in beta-catenin knockout HCT116 cells (colon tumor, human). HCT116 beta-catenin knockout viability, CellTiter-Glo, 60 h; hits give low values. viability, % at 10 µM. hit rate 1.5% among 140,000;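 active means viability at or under a set limit, the compound median less 4 SD, cut at about 6% in these data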;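 further: 0% = Hyamine 1622 control at 20 µM and 100% = untreated cell control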
# H69AR growth 86K – proliferation blockers of H69AR lung cancer cells, primary screen, cell-based, human, 86K library; H69AR lung tumor viability, ATP luminescence, 72 h; hits give low values; AID 598, 2007; hit rate 6% among 85,000; viability, % at 10 µM;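 active means viability at or below 40%; inactive means viability above 40%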;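 further: multidrug resistant small cell line overexpressing MRP-1 efflux transporter; 100% = mean luminescence of untreated control wells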
# Fibroblast inh – antiproliferative effect on LL 47 fibroblasts – human, LL 47 cells, CellTiter-Glo luminescence, primary screen. LL 47 human lung fibroblast viability, ATP luminescence; hits give low values. viability, % at 10 µM. hit rate 1.1% among 85,000. AID 719, 2007;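 active means viability at or below 50% in the single dose screen; inactive means viability above 50%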;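 further: compound exposure lasted 72 h before the ATP readout; 100% = median luminescence of untreated cell-only wells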
#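 Benchmarks: Cell-only wells, no compound | Test system: LL 47 human lung fibroblasts, passage 12 or lower | Input: 1,150 cells/well | Measured by: CellTiter-Glo luminescence measuring cellular ATP | Medium: IMEM, 15% FBS supplement | Schedule: Overnight attachment after seeding, then 72 h compound exposure at 37 °C | Doses: Compound addition at 0.1% DMSO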
# * marks the source's active call; other numbers are inactive results; · = not tested or not shown. Shown is part of a subset that was picked to be rich in hits.
SMILES,PTEN del growth,HUVEC inhibit,bCat KO growth,H69AR growth 86K,Fibroblast inh
COc1ccccc1-c1c(C)nn2c(N3CCN(Cc4ccccc4)CC3)cc(C)nc12,51.8,89.6,32.6,54.7,87.1
CC(=O)[C@H]1[C@@H]2C(=O)N(c3cccc(Cl)c3)C(=O)[C@@H]2[C@H]2c3ccccc3C=CN21,91.1,103.1,89.6,87.5,102.0
Cc1ccc(-c2nn3c(-c4cccc(Cl)c4)nnc3s2)cc1,·,72.3,·,21.5*,98.2
COc1c(OC(C)=O)ccc(/C=C/c2ccc3cccc(OC)c3n2)c1[N+](=O)[O-],63.9,·,58.1,·,·
Cc1cc(C)n(C(=O)CNc2ccc(C)c(C)c2)n1,1.4*,102.8,0.9*,103.5,105.2
CCN1CCN(c2ccc(NC(=O)CCc3c(C)nc4c(-c5ccccc5)c(C)nn4c3C)cc2)CC1,1.9*,·,0.9*,·,·
O=S1(=O)c2ccccc2N=NN1Cc1ccc(Cl)cc1,103.0,20.6*,97.3,1.1*,6.2*
c1ccc(-c2ccccc2-c2nc(-c3cccnc3)no2)cc1,84.7,75.9,96.7,76.3,95.0
CN1CCN(C2=C(Cl)C(=O)N(Cc3ccccc3)C2=O)CC1,76.3,89.2,75.9,39.1*,90.8
CCCCCC(=O)N/N=C(\C)c1ccccn1,5.2,·,4.3*,·,·
CCOC(=O)c1ccc(N2C(=O)C=CC2=O)cc1,109.5,12.3*,96.5,1.9*,4.3*
NCCc1ccc(O)c(O)c1,22.4,·,5.8*,·,·
CCOC(=O)C1=NN(C(C)=O)C2(CC(=O)N(c3cc(C)cc(C)c3)C2=O)C1 (centres undefined),90.7,·,96.1,·,·
CN(C)c1ccc(C(=O)C(O)c2ccccc2)cc1 (centres undefined),101.1,90.3,102.5,94.8,92.1
CC(=O)c1cnc(N(C)C)s1,91.3,98.0,92.4,94.0,100.5
O=C(CNc1ccc(C(F)(F)F)cc1[N+](=O)[O-])OCC(=O)c1ccccc1,88.9,97.7,102.7,93.0,94.9
N#CC1=C(N)Oc2cc3ccccc3cc2C1c1cccnc1 (centres undefined),30.4,66.5,33.5,19.6*,70.3
O=C1CN(C(=O)CSc2nc3ccccc3n2CCc2ccccc2)c2ccccc2N1,89.2,·,79.8,·,·
C/C(=N\O)C(=O)C(CN1CCCCC1)CN1CCCCC1,81.6,74.3,99.8,0.4*,15.1*
COc1ccc(C2C=C(c3ccccc3)Nc3ncnn32)cc1 (centres undefined),92.7,104.7,82.2,84.7,106.5
CN1CCN(c2nc(NCCOC34CC5CC(CC(C5)C3)C4)nc(OCC(F)(F)F)n2)CC1,25.6,9.5*,29.9,1.9*,56.2
CCOc1cc(CNc2ccc(O)cc2)ccc1OCc1ccc(Cl)cc1Cl,49.0,·,62.4,·,·
Cc1cc(C(F)(F)F)nc(Nc2nc(C)c3ccccc3n2)n1,99.8,92.1,102.3,101.1,91.6
O=C(c1ccco1)N1CCN(C(=O)c2cc(-c3ccccn3)nc3ccc(Cl)cc23)CC1,81.5,86.2,74.8,38.4*,97.6
CN1C(=O)/C(=C2\SC(N3CCCCCC3)=NC2=O)c2ccccc21,·,78.1,65.1,48.8,86.5
SMILES,PTEN del growth,HUVEC inhibit,bCat KO growth,H69AR growth 86K,Fibroblast inh
COc1ccc(OC)c(-n2nnnc2SCC(=O)Nc2ccc3c(c2)OCCO3)c1,101.6,18.4*,101.8,43.0,81.8
Cc1cccc(NC(=O)CSc2nc3[nH]ncc3c(=O)n2-c2ccccc2)c1,79.6,·,86.0,·,·
c1ccc(-c2nc(-c3ccccn3)no2)cc1,24.9,54.9,23.0,42.1,56.3
Cc1cc(-c2csc(N)n2)c(C)n1CCc1ccccc1,95.1,42.5,92.9,39.5*,88.5
Cc1cc(NCCCn2ccnc2)n2ncc(-c3ccccc3)c2n1,76.4,68.0,78.3,27.4*,81.9
Cc1nc(Nc2nc(CSc3ccc(Cl)cc3)cc(=O)[nH]2)nc2ccccc12,58.9,·,72.2,·,·
O=C(CN1C(=O)CSC1=O)Nc1ccccc1N1CCOCC1,96.4,97.8,98.8,94.1,95.5
CC(C)CC(NC(=O)CCl)c1ccccc1 (centres undefined),61.6,·,56.6,·,·
COc1ccc(C)cc1S(=O)(=O)Nc1ccccc1,109.9,96.3,103.0,100.0,102.5
O=C(/C=C/c1cccc([N+](=O)[O-])c1)NCCc1ccc(F)cc1,91.8,·,92.5,·,·
Cc1cc(N2CCN(C(=O)c3ccco3)CC2)n2nc(C)c(-c3ccc(Cl)cc3)c2n1,·,33.6,·,15.9*,50.4
COc1ccc(/C(O)=C/c2nc3ccc(C(=O)NCCc4cccc(C)c4)cc3[nH]c2=O)cc1OC,1.5*,·,2.0*,·,·
CC(C)OCCCNC(=O)c1cccc(NC(=O)c2ccccc2)c1,97.2,·,96.5,·,·
O=C(/C=C/c1cccnc1)c1ccc(NC(=O)c2cccc(Br)c2)cc1,3.6*,·,5.7*,·,·
Fc1ccc(CSc2nnc(-c3cccnc3)n2Cc2ccco2)cc1,69.5,99.6,71.0,80.3,92.1
CCN(CC)c1cc(C)c2cc(NC(=O)c3ccc(Br)o3)ccc2n1,8.9,28.0*,12.1,58.2,90.1
Fc1cc(F)c2nc(Nc3nc4cc5c(cc4s3)OCO5)sc2c1,6.4,·,1.3*,·,·
Cc1ccc(C)c(OCC(=O)Nc2ccc3c(c2)OCO3)c1C,70.7,87.6,70.3,21.4*,94.8
COc1cc(/C=N/n2cnnc2)ccc1OCCSc1ccc(C)cc1,95.2,·,93.0,·,·
COc1cc(N2CCCC2)c(OC)cc1/C=C(/C#N)c1cccc(F)c1,67.6,95.2,71.5,24.7*,88.2
CC(C)OC(=O)c1c(NC(=O)CCn2nnc3ccccc32)sc2c1CCCC2,98.9,99.5,89.6,92.7,·
O=C(O)CCS(=O)(=O)c1nc(-c2cccs2)cc(C(F)(F)F)n1,103.5,92.7,93.9,33.0*,92.2
CCc1ccccc1SCc1noc(C(=O)NCC2CCCO2)c1C(=O)O (centres undefined),98.4,·,92.5,·,·
O=C(Nc1ccc2c(c1)OCCO2)c1ccc(Cl)c([N+](=O)[O-])c1,65.8,·,50.8,·,·
